GalR3 antag – antagonists of human GalR3. AID 651719. actives 0.44% (n = 360,000). O60755. HEK293 GalR3-CNG cAMP membrane potential fluorescence; galR3 body fused to GalR1 C-terminus. inhibition, % at 3 µM;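 active = inhibition above the screen-wide average plus 3 SD, cut at about 13% in these data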;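 also: forskolin and galanin both at EC90 stimulate the cells; cAMP rise reported by CNG channel membrane potential dye signal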
Target sequence (O60755 1-299 limits assumed): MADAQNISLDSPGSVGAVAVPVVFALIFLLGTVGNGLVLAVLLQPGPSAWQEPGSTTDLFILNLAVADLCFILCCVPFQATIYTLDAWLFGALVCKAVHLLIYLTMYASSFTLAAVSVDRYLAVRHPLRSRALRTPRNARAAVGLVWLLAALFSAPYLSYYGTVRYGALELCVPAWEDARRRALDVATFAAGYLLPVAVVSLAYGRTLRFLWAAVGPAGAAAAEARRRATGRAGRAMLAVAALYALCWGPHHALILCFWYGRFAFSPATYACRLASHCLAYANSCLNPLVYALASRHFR
CHT PAM – allosterically activates the human high affinity choline transporter; B-score at 10 µM; actives 0.49% (n = 310,000); CHT-expressing cells, membrane potential dye, choline EC20; stronger effect = higher value; LV-AA mutant CHT in HEK293 cells;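 active = initial fluorescence not abnormally high and integrated response B-score, plate-corrected, over 3 SD above library mean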
NR2E3 ag-1 – human photoreceptor-specific nuclear receptor agonism; CHO-S Gal4-NCOR/VP16-NR2E3 two-hybrid, luciferase; inhibition of corepressor binding, % at 3.98 µM; actives 0.35% (n = 360,000); AID 602229;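 active = inhibition above the mean of all tested compounds plus 3 SD, cut at about 70% in these data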;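 also: higher means lower luciferase signal from less NR2E3 corepressor binding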
COUP-TFII inh – inhibitors of human COUP-TFII (NR2F2); HEK293T NGFI-A luciferase reporter, luminescence; inhibition, % at 8.6 µM; actives 0.7% (n = 370,000); P24468;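 active = inhibition above a per-plate cutoff, mean inhibition of test wells between control levels plus 3 SD, cut at about 38% in these data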;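 also: cells cotransfected with COUP-TFII expression vector driving the NGFI-A reporter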
Target sequence (P24468 whole entry, looked up): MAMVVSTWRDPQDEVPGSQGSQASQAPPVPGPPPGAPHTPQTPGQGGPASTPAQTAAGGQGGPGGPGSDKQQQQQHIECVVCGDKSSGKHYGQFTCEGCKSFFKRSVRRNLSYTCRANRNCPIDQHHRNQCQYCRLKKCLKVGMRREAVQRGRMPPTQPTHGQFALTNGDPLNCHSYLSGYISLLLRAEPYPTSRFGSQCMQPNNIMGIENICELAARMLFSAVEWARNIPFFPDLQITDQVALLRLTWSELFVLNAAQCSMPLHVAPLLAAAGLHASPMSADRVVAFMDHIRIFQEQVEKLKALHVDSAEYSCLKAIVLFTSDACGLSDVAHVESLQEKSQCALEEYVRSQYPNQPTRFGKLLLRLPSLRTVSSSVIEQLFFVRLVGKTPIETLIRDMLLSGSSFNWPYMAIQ
CHT block – inhibitors of human choline transporter CHT; CHT-expressing cells, membrane potential dye, choline response; stronger effect = lower value; B-score at 10 µM; Q9GZV3; AID 488975; actives 0.86% (n = 310,000);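 active = B-score over 3 SD under the library average, and starting fluorescence ratio not unusually high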;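 also: choline stimulus applied at its EC90 after an EC20 pre-addition; B-score computed on integrated fluorescence ratio after choline addition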
NR2E3 ag-2 – agonists of human nuclear receptor NR2E3; Q9Y5X4; GST-NR2E3/biotin-RetCOR TR-FRET, 1536-well; inhibition of corepressor binding, % at 4.78 µM; actives 0.12% (n = 320,000); AID 2300;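 active = percent inhibition above the cutoff of mean plus 3 SD of all tested compounds, set per screening campaign, cut at about 20% in these data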
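Material: NR2E3–RetCOR corepressor complex | Quantity: 1.35 nM GST-tagged NR2E3 final | Schedule: 5 h at 4 °C | Replication: Singlicate compound wells | Reagent: RetCOR corepressor, biotinylated, 7 nM | Controls: Biotin wells as high control, 0.6% DMSO wells as low control | Signal: TR-FRET, Eu(K)-anti-GST donor, streptavidin-D2 acceptor, ex 340, em 617/671 nm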
CHT block conf – human CHT inhibition, confirmatory screen; shares compounds with CHT block; actives 70% (n = 2,400); CHT-expressing cells, choline membrane potential dye; LV-to-AA substituted CHT, HEK293 cells; CHT activity remaining % of control (stronger effect = lower value), % at 10 µM;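 active = choline transporter activity left, mean of duplicates at 10 µM, below buffer-only control mean minus 3 SD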;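 also: depolarization triggered by choline at its EC90 following an EC20 pre-addition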
HEK293 MPD ctr – CHT inhibitor counter-screen hit in parental HEK293 cells; shares compounds with CHT block; membrane potential dye, choline response; active = decrease or increase beyond buffer ±3SD; membrane potential ratio readout (active if shifted either direction beyond buffer ±3SD; no single direction) at 10 µM; actives 4% (n = 2,400); AID 493222;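 also: parental cells lack the transporter so any hit is non-specific; ratio is peak minus trough fluorescence over baseline after EC90 choline challenge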
A number is an active result; i = inactive; nt = no result shown. An excerpt weighted towards active compounds, which were near 2.3% of everything screened.

SMILES	GalR3 antag	CHT PAM	NR2E3 ag-1	COUP-TFII inh	CHT block	NR2E3 ag-2	CHT block conf	HEK293 MPD ctr
CC(=O)c1cc(-c2ccc3c(c2)OCO3)c(=O)n2c1CCC2	nt	nt	nt	i	nt	nt	nt	nt
Cc1ccccc1NC(=O)N1CCc2ccccc2C1	i	i	i	i	-5.57	i	i	i
COC(=O)c1ccc(Cn2ccc3ccc(-c4ccc5ccn(Cc6ccc(OC)cc6)c5c4)cc32)cc1	nt	nt	nt	i	nt	nt	nt	nt
CCc1cc(C(=O)COc2ccccc2F)c(O)cc1O	i	i	i	i	-5.83	i	i	i
CN1CCN(c2ccc3c(c2)Oc2ccccc2CN(Cc2cn(Cc4ccc(F)cc4)nn2)S3(=O)=O)CC1	nt	nt	nt	i	nt	nt	nt	nt
O=C(Nc1ccc(F)cc1)N1CCN(CCc2ccccc2)CC1	i	i	i	i	-5.4	i	68.8%	i
COc1ccc(-c2csc(N(CCCN(C)C)C(=O)c3ccc(C)cc3)n2)cc1	i	i	i	i	i	i	nt	nt
Cc1cccc(C)c1NC(=O)CN1CCN(C(=O)CNC(=O)c2ccc(-c3ccccc3)cc2)CC1	i	nt	i	i	nt	nt	nt	nt
O=C(NC1CC1)C1=C[C@H](c2csc3ccccc23)C[C@H](OCc2ccc(CO)cc2)O1	i	i	i	i	-5.18	i	55.6%	i
CN(C)S(=O)(=O)c1cccc(C(=O)N/N=C\c2ccnc3ccccc23)c1	nt	nt	nt	i	nt	nt	nt	nt
COc1cccc(OC)c1C(=O)NCCc1ccccc1	i	i	i	i	i	i	nt	nt
O=C(Nc1ccccc1O)c1ccccc1O	i	i	i	i	-8.85	i	40.4%	i
CC1CCCCC1NC(=O)c1cccc(N2C(=O)C3C4C=CC(C4)C3C2=O)c1 (stereo not given)	i	i	i	i	-8.4	i	28.3%	i
O=C(CSc1nn(-c2ccc(F)cc2)c(=S)s1)NCC1CCCO1 (stereo not given)	i	i	i	i	-5.36	i	i	i
O=C(Nc1nnc(-c2ccc(F)cc2)o1)c1cc(Cl)sc1Cl	i	i	i	i	-6.8	i	63%	i
C#CC[N+]1(CC#Cc2ccc(C)cc2)CCCCC1	i	i	i	i	-7	i	43%	i
Cc1ccc2nc(SCC(=O)Nc3ccc(F)cc3)nc(=O)n2c1	i	i	i	i	i	i	nt	nt
CCOC(=O)CN1C(=O)S/C(=C/c2ccc(O)c([N+](=O)[O-])c2)C1=O	i	i	i	i	-5.46	i	i	i
Cc1c(C)n(CCc2ccccc2)c2ncnc(NCCCN(C)C)c12	i	i	i	i	i	i	nt	nt
O=C(Cn1ncc2c3ccccc3n(Cc3ccccc3F)c2c1=O)NCCN1CCOCC1	i	i	i	i	-9.94	i	28.4%	i
COc1ccccc1CNC(=O)NCCCN1CCN(c2ccc(F)cc2)CC1	nt	nt	nt	i	nt	nt	nt	nt
Cc1[nH]n(-c2ccccc2)c(=O)c1N=Nc1c(O)cc(S(=O)(=O)N(C)C)c2ccccc12	i	i	i	i	-8.5	i	34%	i
Cc1cn([C@H](C(=O)NCCCCCCCCCCC(=O)N2CCN(C(=O)OC(C)(C)C)CC2)[C@@H](C)O)nn1	i	i	i	i	-6.78	i	59.7%	i
Cc1cc(C)c(C#N)c(N)n1	i	i	i	i	-8.64	i	i	i
Cc1cccc(NC(=O)[C@@H]2CC(=O)O[C@@H]2c2ccccc2)c1C	nt	nt	nt	i	nt	nt	nt	nt
SMILES	GalR3 antag	CHT PAM	NR2E3 ag-1	COUP-TFII inh	CHT block	NR2E3 ag-2	CHT block conf	HEK293 MPD ctr
O=C(O)CCNC1C=CS(=O)(=O)C1 (stereo not given)	i	i	i	i	-6.2	i	i	i
N#CCC[C@@H]1CC[C@]2(CCCN(Cc3ccc(Br)cc3)C2)O1	nt	nt	nt	i	nt	nt	nt	nt
CC(C)c1cc(C(=O)N2CCCC(CCC(=O)N3CCN(c4ccccn4)CC3)C2)no1 (stereo not given)	i	i	i	i	-5.95	i	47.2%	i
Cc1n[nH]c(C)c1CCCCOc1ccccc1[N+](=O)[O-]	i	i	i	i	-5.5	i	52%	i
COc1cccc(-c2nc(NCc3cccnc3)c3ccccc3n2)c1O	i	i	i	i	i	nt	nt	nt
CN1CCN(S(=O)(=O)c2cccc(C(=O)NC3CCCc4ccccc43)c2)CC1 (stereo not given)	i	i	i	i	-5.6	i	51%	i
CCc1ccc(N/C(=N/c2nc(C)cc(C)n2)NC(C)=O)cc1	i	i	i	i	-5.79	i	57.6%	i
COC(=O)C1CN(Cc2cn(Cc3ccccc3)nn2)CCS(=O)(=O)N1Cc1ccc(Cl)cc1 (stereo not given)	nt	nt	nt	i	nt	nt	nt	nt
COc1cccc(C(=O)NN/C(C)=C/C(=O)C(F)(F)C(F)(F)C(F)(F)F)c1	i	i	i	i	-8.38	i	66.5%	i
CN(Cc1ccccc1F)C(=O)C1CCC(CNS(=O)(=O)c2cccc3cccnc23)CC1 (stereo not given)	nt	nt	nt	i	nt	nt	nt	nt
CC(C)c1nc(C(=O)N2CCCC(CCC(=O)N(C)CCc3ccccn3)C2)cs1 (stereo not given)	i	i	i	i	-5.44	i	i	i
COc1ccc([N+](=O)[O-])c(S(=O)(=O)c2ccc(Cl)cc2)n1	i	i	i	i	-6.59	i	48.0%	i
CC(Sc1nc2ccccc2s1)C(=O)Nc1nnc(C(C)C)s1 (stereo not given)	nt	i	i	nt	-5.3	i	i	i
O=C(C1CC1)N1CCc2cc(Br)c(S(=O)(=O)NCCCN3CCCCC3)cc21	nt	nt	nt	i	nt	nt	nt	nt
CCOC(=O)CCCNC(=O)O[C@@H]1CC[C@@]23CCCN2C(=O)CCC[C@H]3C1	nt	nt	nt	i	nt	nt	nt	nt
COCCn1c(CCC(=O)O)ccc1-c1cccs1	i	i	i	i	i	i	nt	nt
Fc1ccccc1-c1csc(=Nc2cccnc2)n1CCCn1ccnc1	i	i	i	i	-6.8	i	48%	i
CCCCCNC(=O)c1ccc2c(=O)[nH]c3c(C(=O)NCC4CCCO4)sc(=S)n3c2c1 (stereo not given)	i	i	i	i	-7.8	i	35%	i
COc1ccc(-c2nc3cc([N+](=O)[O-])ccc3o2)cc1	i	i	i	i	-5.19	i	i	i
C[C@H]1/C=C/CC(=O)N[C@@H](c2ccccc2)[C@@H](C)/C=C/CC(=O)N[C@H]1c1ccccc1	nt	nt	nt	i	nt	nt	nt	nt
